Data: PubChem BioAssay AID463073 (The Scripps Research Institute Molecular Screening Center, 2010)
Among all 2,000 compounds or so, about 10 (0.5%) were called active.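 Rule for the calls: active = inhibition above 30%; inactive = the rest.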 Only a selection was taken, and actives are over-represented in it overall.

molecular target: Protein-arginine deiminase type-4 (Homo sapiens) (UniProt Q9UM07); test: human PAD4 inhibitors, primary screen, biochemical, fluorescence polarization (AID 463073); conditions: recombinant PAD4, RFA probe fluorescence polarization; at 5 µM; stronger effect = higher value;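 note: 0% = PAD4 with DMSO and 100% = wells lacking PAD4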
How it was run: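 Material – recombinant PAD4 · Amount – PAD4 at 2 µM in dispensed buffer, before additions · Medium – Ca2+-containing HEPES pH 7.6, TCEP · Doses – one dose, 5 µM final · Schedule – 30 min 25 °C preincubation, 5 h 37 °C labeling · Measured by – FP, ex 525 nm, em 598 nm · Benchmarks – wells lacking PAD4 as full-inhibition control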

Protein-arginine deiminase type-4 (Homo sapiens), sequence (Q9UM07 whole entry, looked up): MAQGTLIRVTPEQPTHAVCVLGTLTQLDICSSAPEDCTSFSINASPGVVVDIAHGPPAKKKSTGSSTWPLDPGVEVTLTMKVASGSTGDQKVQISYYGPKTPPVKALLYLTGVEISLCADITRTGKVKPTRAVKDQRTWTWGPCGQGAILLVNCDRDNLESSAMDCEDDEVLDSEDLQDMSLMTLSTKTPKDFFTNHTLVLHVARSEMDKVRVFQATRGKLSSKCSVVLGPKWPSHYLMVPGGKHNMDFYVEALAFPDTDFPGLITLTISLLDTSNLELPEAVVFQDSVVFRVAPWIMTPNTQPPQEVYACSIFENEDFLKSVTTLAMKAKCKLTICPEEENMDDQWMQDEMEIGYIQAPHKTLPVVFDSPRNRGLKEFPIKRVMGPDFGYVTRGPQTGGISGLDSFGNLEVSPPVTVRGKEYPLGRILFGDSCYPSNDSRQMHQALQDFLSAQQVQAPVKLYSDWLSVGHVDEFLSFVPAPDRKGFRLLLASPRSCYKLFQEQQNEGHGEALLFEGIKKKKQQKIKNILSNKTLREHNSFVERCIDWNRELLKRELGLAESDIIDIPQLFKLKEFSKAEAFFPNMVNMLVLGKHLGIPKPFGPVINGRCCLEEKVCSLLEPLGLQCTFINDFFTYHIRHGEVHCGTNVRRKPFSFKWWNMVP

inhibition, inactive:
CC(C)OC(=O)c1ccc(NC(=O)c2cncc(Br)c2)cc1 3.13%, COc1cccc(OC)c1C(=O)NCCSC1CCCCC1 -2.94%, C=CCNc1nc2c(c(=O)n(C)c(=O)n2C)n1CC(=C)C 2.6%, CC(NC(=O)OCc1ccccc1)C(=O)N1CC(O)CC1C(=O)O (configuration not stated) 6.64%, CC(=O)c1cc2c(cc1NC(=O)c1ccco1)OCCO2 -1.18%, CC(NC(=O)c1ccc(OC2CCN(Cc3ccccn3)CC2)cc1)c1ccccc1 (configuration not stated) -1.87%, COC(=O)c1ccc(CC(=O)c2ccc(O)cc2O)o1 4.18%, CC[n+]1c(C)sc2cc(C)ccc21 0.78%, CCOC(=O)C(NC(=O)CCC(=O)Nc1ccc(S(N)(=O)=O)cc1)C(O)c1ccccc1 (configuration not stated) -0.41%, CC(C)NC(=O)c1ccc(C(C)C)cc1 -2.74%, CN1CCCN=C1COC(=O)C(O)(c1ccccc1)C1CCCCC1 (configuration not stated) -4.01%, COc1ccc(C(=O)[C@H]2[C@H]3C(=O)N(c4ccccc4)C(=O)[C@H]3C3C=CC=NN32)cc1 (some centres not stated) 2.34%, CCNC(=O)c1sc2cc(C)ccc2c1Cl 0.99%, COC(=O)[C@H]1[C@H]2C[C@@H]3c4[nH]c5cc(OC)ccc5c4CCN3C[C@H]2C[C@@H](OC(=O)c2ccc(N)cc2)[C@@H]1OC 6.06%, O=C1OC(Nc2ccc3c(c2)OCO3)c2ccccc21 (configuration not stated) 3.54%, CCOC(=O)C1C(=O)CC(C)(O)C(C(=O)OCC)C1/C=C/c1ccccc1 (configuration not stated) 0.16%, COc1ccc(N2C(=O)C3C(C2=O)C(C(=O)c2ccccc2)N2CCCC32)cc1 (configuration not stated) 2.54%, C=CCc1cccc2cc(C(=O)Nc3ccc(CC(=O)O)cc3)c(=O)oc12 -4.46%, CC(=O)CCc1c(C)c2cccc(C)c2[nH]c1=O 2.48%, COC(=O)c1[nH]c2ccc(F)cc2c1NC(=O)C1=COCCO1 6.4%, COc1ccc(-c2noc(-c3ccccc3-c3ccccc3)n2)cc1 -3.61%, CC(=O)OCC1OC(n2ccc(=O)[nH]c2=O)C(O)C1O (configuration not stated) 1.17%, CC1(C)Cc2nc3oc4c(NCc5ccccc5)ncnc4c3cc2CO1 1.79%, COc1ccc(CN2CCCC(C(=O)c3ccc(Cl)cc3)C2)cc1Cn1cccn1 (configuration not stated) -0.23%, CC1(C)CC(=O)C(C2(O)C(=O)Nc3ccccc32)CO1 (configuration not stated) 7.91%, CC(C)C(=O)Nc1c(O)c2ccccc2[nH]c1=O -3.74%, CCCCC/C=C\C[C@H](O)/C=C/c1cccc(C[C@H](O)CCCCO)n1 4.29%, COc1ccc2c(c1OC)C(=O)OC2C1c2c(cc3c(c2OC)OCO3)CCN1C (configuration not stated) 7.1%, CC(C)CC(=O)NC(NC(=O)CC(C)C)c1cccc([N+](=O)[O-])c1 -2.91%, Cc1cc(C)c(NC(=O)NC(=O)C(Cl)(Cl)Cl)c(C)c1 -2.27%, CSCCC(NC(=O)/C(=C/c1ccc2c(c1)OCO2)NC(=O)c1cccc([N+](=O)[O-])c1)C(=O)O (configuration not stated) -0.41%, CCCCNC(=O)NS(=O)(=O)c1ccc(C)cc1 5.34%, CC(=O)[C@@]1(O)CC[C@H]2[C@@H]3C[C@H](C)C4=CC(=O)C=C[C@]4(C)[C@@]3(F)[C@@H](O)C[C@@]21C -5.68%, CC1(C)CC(C(CC(=O)N2CCCC2)Cc2ccccc2)CCO1 (configuration not stated) -1.3%, Cc1ccccc1NC(=O)C1c2ccccc2Oc2ccccc21 -0.73%, CCOC(=O)n1c(=O)oc2ccccc21 -6.44%, O=C(NCCc1nc2ccccc2[nH]1)c1cccc(Br)c1 2.09%, COC(=O)CN1CC(=O)N(c2ccccc2)C1=S -0.98%, CCc1cc2c(C)cc(=O)oc2cc1OC(=O)C1CCCN1C(=O)OC(C)(C)C (configuration not stated) 1.27%, O=C1CC[C@@H](CN(Cc2ccccc2)Cc2cn[nH]c2-c2cc3ccccc3o2)N1 -4.5%, COc1ccc2c(c1)C(=O)CC(c1ccccc1F)O2 (configuration not stated) -3.92%, COCCOC(=O)C1=C(N)OC2=C(C(=O)CCC2)C1c1cccnc1 (configuration not stated) 1.53%, COc1ccc(C2NCCC3(O)CCCCC23)c(OC)c1OC (configuration not stated) -0.4%, O=P(c1ccccc1)(c1ccccc1)c1nc(-c2ccc(Cl)cc2)oc1N1CCOCC1 4.58%, c1ccc(Nc2ccccn2)nc1 -4.7%, COc1ccc(-c2nc(C)c(C(C)=O)n2O)cc1OC 2.19%, CC(C)NS(=O)(=O)c1ccc(OCC(=O)Nc2cccc(F)c2)cc1 2.86%, COc1ccc(OC)c(S(=O)(=O)N2CCCc3ccccc32)c1 1.48%, COc1ccc2[nH]cc(C(=O)CCl)c2c1 2.86%, O=C(NCCC(c1ccccc1)c1ccco1)c1cccs1 (configuration not stated) -4.26%, CCOC(=O)C1C(=O)OC(C)(C)C1C(C)C(=O)c1ccc(C)cc1 (configuration not stated) -0.2%, COc1ccc(-c2csc(-c3cccnc3)n2)cc1C -0.79%, CCSC(=O)CCCCCCCCCCCO 3.34%, C#C[C@]1(O)CC[C@H]2[C@@H]3CCC4=C(CCC(=O)C4)[C@H]3CC[C@@]21C 0.19%, O=C(c1ccccc1)N1CCN(C(=O)c2ccccc2)CC1 -0.13%, O=C(O)CCn1c(=S)n(CCC(=O)O)c2ccccc21 3.98%, Cn1c(=O)c2c(nc(SCCN3CCCCC3)n2C)n(C)c1=O 4.29%, COC(=O)[C@@H](N)CS 2.39%, COc1ccc(N2CCN(C(=S)NCc3ccccc3)CC2)cc1 -1.38%, CCN1C(=O)C(CC(=O)Nc2ccc(OC)cc2)N(CCc2ccc(F)cc2)C1=S (configuration not stated) 3.71%, CC1(C)C(=O)OC(C(=O)c2ccc(Cl)cc2)C(C)(C)C1=O (configuration not stated) -1.03%, Cc1ccnc(NS(=O)(=O)c2ccc(N)cc2)n1 1.25%, C=CCNC(=S)N1CCc2c([nH]c3ccccc23)C1C (configuration not stated) -0.07%, COc1ccc2oc(=O)c(-c3nc(C)cs3)cc2c1 3.51%, CC(C)CN1CCN(Cc2ccc3ncccc3c2)CC1CCO (configuration not stated) 5.67%, COC(=O)c1[nH]c2ccccc2c1NC(=O)CN1CCN(C/C=C/c2ccccc2)CC1 0.97%, CS(=O)(=O)Nc1cccc(C(=O)CC2(O)C(=O)Nc3ccc(Br)cc32)c1 (configuration not stated) 0.36%, CC1(C)C(=O)OC(/C=C\c2ccccc2)C(C)(C)C1=O (configuration not stated) -4.36%, COc1ccc(C(=O)NC(=O)NC2(C(Cl)(Cl)Cl)OCCO2)cc1 3.68%, O=C(CN1C(=O)c2ccccc2S1(=O)=O)Nc1ccccc1 -2.01%, CC(=O)N1CCN(c2ccc(OC[C@H]3CO[C@](Cn4ccnc4)(c4ccc(Cl)cc4Cl)O3)cc2)CC1 6.45%, Cn1c(=O)[nH]c2nnc(-c3ccc(Cl)c(Cl)c3)nc2c1=O 4.18%, CCOC(=O)C(Cc1cc(C(C)=O)ccc1OC(C)C)C(=O)OCC 2.78%, Cc1nc2cc3ccccc3cc2c(=O)[nH]1 -2.65%, Cc1ccc(C(=O)NCCNC(=O)c2ccccc2)cc1 -2.16%, O=C1C2CC=C(Cl)CC2C(=O)N1CCc1c[nH]c2ccccc12 (configuration not stated) -0.53%, CS(=O)(=O)c1cccc(C(=O)Oc2ccccc2)c1 5.29%, COc1ccc(N2C(=O)C3CCCN3C2=O)cc1 (configuration not stated) 4.89%, NC(=O)[C@@H]1[C@@H]2C(=O)N(c3ccc(F)cc3)C(=O)[C@@H]2[C@H]2C=Cc3ccccc3N21 -1.24%, OCC1CCN(Cc2cn(Cc3ccccc3)nc2-c2cc3ccccc3o2)CC1 -3.81%, CC(=O)c1c(N)nc2n(c1=O)CCCCC2 2.24%, Cc1coc2cc3oc(=O)c(CCC(=O)O)c(C)c3cc12 1.74%, CCOc1ccc2nc(N/C(N)=N/S(C)(=O)=O)nc(C)c2c1 -1.87%, Clc1ccc2c(c1)[C@H]1OCC[C@H]1[C@@H](c1ccco1)N2 1.39%, CCOC(=O)C1=C2c3ccc4ccccc4c3CC(C)(C)N2C(=O)C1=O 4.17%, O=C1c2cccc3cccc(c23)C(=O)N1c1ccccn1 -4.66%, CCOC(=O)c1cnc2ccccc2c1NCCO 1.39%, CCNCCC(CCC(C)C)c1ccc2c(c1)OCO2 (configuration not stated) 2.15%, CC(C)(C)C(=O)Nc1cccc(OC(F)(F)C(F)Cl)c1 (configuration not stated) 3.96%, COC(=O)C1=NN(C(=O)c2cccc(Br)c2)C(O)(c2ccc(Cl)cc2)C1 (configuration not stated) -1.03%, O=c1c(-c2ccccc2)c(O)c2cccc3c2n1CCC3 5.09%

inhibition, active:
Cn1nc(-c2ccccn2)nc2c(=O)n(C)c(=O)nc1-2 98.2%, O=C1NCC2=C1C(c1ccccc1)Nc1ccccc1N2 (configuration not stated) 58.3%, CCOC(=O)c1c(C)oc2c1C(=O)c1ccccc1C2=O 61.9%, Cn1nc(-c2ccc(Cl)cc2)nc2c(=O)n(C)c(=O)nc1-2 90.7%, COc1ccc(N2C(=O)[C@@H]3[C@H](C2=O)[C@H]2c4ccccc4C=CN2[C@@H]3C(C)=O)cc1 37.2%, COC(=O)c1[nH]c(=O)c2ccccc2c1O 66.5%
